Results from ChEMBL document CHEMBL1124106, “Synthesis of diethylenetriaminepentaacetic acid conjugated inulin and utility for cellular uptake of liposomes” (J Med Chem, 1988).
Several values for one entry are separate records, joined by “and”; a condition that tells them apart may be missing. Equal values may be shown once.

Assays:
Mus musculus [1] = experiment: Biodistribution in mice kidneys, after 12 hr of intravenous administration of 1-2 ug of compound (entrapped in bovine brain sphingomyelin/ cholesterol multilamellar vehicles); type: ADME, organism-based, Kidney; settings: in vivo
Method in brief: (§1)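 BALB/c mice (about 25 g), 3–5 per group, given 50–100 μL tail-vein injection of 111In-labeled conjugate entrapped in SM/CH (2:1 mol/mol) multilamellar vesicles, approx. 100 000 cpm; dose 1–2 μg phospholipid/g body weight. Killed by cervical dislocation at set times; blood, cumulative excretion and rinsed, blotted, weighed tissues γ-counted, blood background subtracted. Result is % injected dose ± SD.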

Mus musculus [2] = experiment: Biodistribution in mice lung, after 24 hr of intravenous administration of 1-2 ug of compound (entrapped in bovine brain sphingomyelin/ cholesterol multilamellar vehicles); type: ADME, organism-based; settings: in vivo; method in brief: as §1
Mus musculus [3] = experiment: Biodistribution in mice heart, after 12 hr of intravenous administration of compound (entrapped in bovine brain sphingomyelin/ cholesterol multilamellar vehicles); type: ADME, organism-based; settings: in vivo; method in brief: as §1
[4] = (§2) Biodistribution of compound in mice excretion after 1 hr of intravenous injection; type: ADME, organism-based; settings: mouse, excretion (excreta, not specified further), read-out: ID
Method in brief: (§3)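 BALB/c mice (about 25 g), n = 4. Free ¹¹¹In- or ⁶⁷Ga-labeled compound (50–100 μL, about 100 000 cpm) was injected into a tail vein. Mice were held in separate cages and killed by cervical dislocation, with blood and cumulative excreta collected. Tissues were rinsed, blotted, weighed and γ-counted, with blood background subtracted (blood volume 8.0%). Values are % injected dose ± SD.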

Mus musculus [5] = experiment: as §2; type: ADME, organism-based; settings: in vivo, 1 h; method in brief: as §3
Mus musculus [6] = experiment: Biodistribution in mice skin, after 48 hr of intravenous administration of 1-2 ug ofcompound (entrapped in bovine brain sphingomyelin/ cholesterol multilamellar vehicles); type: ADME, organism-based, Zone of skin; settings: in vivo; method in brief: as §1
Mus musculus [7] = experiment: Biodistribution in mice carcass, after 24 hr of intravenous administration of 1-2 ug ofcompound (entrapped in bovine brain sphingomyelin/ cholesterol multilamellar vehicles); type: ADME, organism-based; settings: in vivo; method in brief: as §1
Mus musculus [8] = experiment: Biodistribution of compound in mice liver after 1 hr of intravenous injection; type: ADME, organism-based; settings: in vivo; method in brief: as §3
Mus musculus [9] = experiment: Biodistribution of compound in mice spleen after 21 hr of intravenous injection; type: ADME, organism-based; settings: in vivo; method in brief: as §3

ID (Mus musculus [1]): 0.4% | ID (Mus musculus [2]): 0.4% | ID (Mus musculus [3]): 0% | dose excreted at 1 h [4]: 50.7% | ID (Mus musculus [5]): 50% | ID (Mus musculus [6]): 2.8% | ID (Mus musculus [7]): 2.1% | ID (Mus musculus [8]): 0.3% and 1.4% | ID (Mus musculus [9]): 0.1%
SMILES: NCCNC(=O)CN(CCN(CCN(CC(=O)O)CC(=O)O)CC(=O)O)CC(=O)O
